Bioassay records: PubChem BioAssay, Broad Institute
S100A4 inh HTS: blocks human S100A4 binding to myosin IIA peptide | P26447 | S100A4/TAMRA-MyoIIA peptide fluorescence polarization | inhibition, % at 10.7 µM | 360,000 compounds, 0.14% hits | AID 652163;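 active = mean inhibition of at least 70% across replicates, with every replicate also reaching that level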
Target sequence (P26447 whole entry, looked up): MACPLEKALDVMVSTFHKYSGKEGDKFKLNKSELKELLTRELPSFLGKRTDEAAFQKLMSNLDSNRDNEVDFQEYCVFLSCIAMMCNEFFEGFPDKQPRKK
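System – human S100A4 monomer protein, biochemical binding assay · Buffer or medium – Calcium-containing HEPES buffer, pH 7.2 · Timing – 5 min between mix addition and reading · Also added – TAMRA-labelled myosin IIA heavy-chain peptide probe, 5 nM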
FGF22 binding: binders of recombinant human FGF22 by thermal shift. activity (Tm shift, normalised), % at 9.99 µM. Q9HCT0. 340,000 compounds, 1.5% hits. SYPRO orange fluorescence; percent of sucrose octasulfate shift, DMSO zero;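 active = mean Tm shift, scaled 0 neutral to 100 positive control, at about 1.3% or above, every replicate too, limit read from the data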
Target sequence (Q9HCT0 whole entry, looked up): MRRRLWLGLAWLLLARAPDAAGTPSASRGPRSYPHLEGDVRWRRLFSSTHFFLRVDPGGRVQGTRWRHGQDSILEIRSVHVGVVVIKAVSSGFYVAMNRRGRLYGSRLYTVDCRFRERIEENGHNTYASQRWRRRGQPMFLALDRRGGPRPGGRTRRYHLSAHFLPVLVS
PDI inh: blocks human protein disulfide isomerase activity | 350,000 compounds, 0.052% hits | inhibition, % at 10 µM | PDI insulin aggregation turbidity, A650, 90 min;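 active = mean inhibition across replicates of 30% or more, whatever share of single replicates reach that level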
ERp5 block: inhibitors of human ERp5 | 350,000 compounds, 0.05% hits | Q15084 | inhibition, % at 9.99 µM | AID 651711 | ERp5 insulin aggregation, absorbance 650 nm, 90 min;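 active = mean replicate inhibition above about 25%, with every replicate also reaching it, limit read from the data, passing the limit was not always enough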
ERAP1 HTS inh: inhibitors of human ERAP1 aminopeptidase. Q9NZ08. recombinant ERAP1, Leu-AMC fluorescence, 60 min. inhibition, % at 10.7 µM. 340,000 compounds, 0.15% hits. AID 652197;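 active = mean replicate inhibition of at least 30%, or all replicates individually reaching that 30% level; inactive = mean below 30% and not every replicate reaching it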
Each line names hits and unclear results; the compound was inactive in the other large screens; ! = repeats disagree. This is one part of a sample in which hits are shown more often than they occur.

Cc1oc(-c2ccccc2)cc1C(=O)Nc1cccc(/C=C\C(=O)O)c1	FGF22 binding 44
CC(C)Nc1nc(Nc2ccccc2Cl)c2sccc2n1	none
OCCC1CN(CCCn2cccn2)CCN1Cc1ccccc1 (configuration not stated)	FGF22 binding 43
Cc1cccc(NC(=S)Nn2cnnc2)c1C	FGF22 binding 43
O=C(O)c1cc(NN=C2c3ccccc3-c3ccccc32)ccc1Cl	ERAP1 HTS inh 31
CC(O)/C=C/c1cccc[n+]1C (configuration not stated)	ERAP1 HTS inh 107.5
CCCC[n+]1c(C)sc2cc(OC)ccc21	ERAP1 HTS inh 35
Cc1ccc(S(=O)(=O)CC(N)=O)cc1	none
CC#CCOCC1CN(C)C(=O)O1 (configuration not stated)	FGF22 binding 43
Cc1ccccc1Oc1ccc(S(=O)(=O)NCCC(=O)O)cc1	none (no result: S100A4 inh HTS, FGF22 binding, ERp5 block, ERAP1 HTS inh)
CC(=O)c1ccc(NC(=O)C[n+]2ccc(N(C)C)cc2)cc1	none
Cc1cc(-c2ccccc2)[nH]c(=O)c1C#N	FGF22 binding 43
N/C(=N\OC(=O)c1cccc(Cl)c1)c1ccncc1	FGF22 binding 45
Cc1ccc(S(=O)(=O)N(C)C[C@@H]2OCCCC[C@@H](C)Oc3ccc(NS(C)(=O)=O)cc3C(=O)N([C@@H](C)CO)C[C@@H]2C)cc1	S100A4 inh HTS 88.3 (no result: PDI inh)
C[C@@H]1CN([C@H](C)CO)C(=O)c2cc(NC(=O)Nc3ccc(F)cc3)ccc2O[C@H]1CN(C)Cc1ccc(-c2ccccc2)cc1	ERp5 block 51.4 (no result: PDI inh)
O=C(c1cccc(F)c1)N1C[C@H]2[C@@H](c3ccccc31)[C@H](CO)N2C(=O)C1CCCCC1	none (no result: FGF22 binding, PDI inh)
COC(=O)c1c(NC(=S)Nc2ccc(CC(=O)O)cc2)sc(C)c1C	none (no result: S100A4 inh HTS, FGF22 binding, ERp5 block, ERAP1 HTS inh)
C[C@@H]1CN([C@H](C)CO)C(=O)c2cccc(N(C)C)c2O[C@H]1CN(C)Cc1ccc(C(F)(F)F)cc1	none (no result: PDI inh)
CS(=O)(=O)Nc1ccc2c(c1)[C@@H]1C[C@H](CC(=O)O)O[C@@H](CO)[C@@H]1O2	none (no result: FGF22 binding, PDI inh)
Cc1cnc(NC2=NCCC2)s1	PDI inh 38.3
COCOc1cccc(CN2CCC(C)(Oc3cccc(OC)c3)C2)c1 (configuration not stated)	none
C[C@H](CO)N1C[C@H](C)[C@H](CN(C)Cc2ccc(C(=O)Nc3ccccc3N)cc2)Oc2c(NC(=O)c3ccncc3)cccc2C1=O	none (no result: PDI inh)
C/C(CCC1CC(C)OC1=O)=N\NC(N)=O (configuration not stated)	none
COCC(C)n1c(C)cc(C(=O)COC(=O)/C=C/c2cccc(F)c2)c1C (configuration not stated)	FGF22 binding 43
CCOC(=O)C1CCCN(CCC(=O)Nc2cc(C)cc(C)c2)C1 (configuration not stated)	FGF22 binding 43.7
CCc1nnc(NC(=O)c2ccc3nc(CC)c(CC)nc3c2)s1	FGF22 binding 43
CCCOc1ccc(/C=N/NC(=O)c2c(-c3ccccc3)noc2C)cc1OC	none
O=S(=O)(Nc1cccc(S(=O)(=O)N2CCCCC2)c1)c1ccccc1F	FGF22 binding 43.5
C[C@@H]1CCCCO[C@H](CN(C)S(=O)(=O)c2cn(C)cn2)[C@H](C)CN([C@H](C)CO)C(=O)c2cc(NS(=O)(=O)c3ccc(Cl)cc3)ccc2O1	none (no result: PDI inh)
CCCCCCCCCCOC(=O)Cn1c(COc2ccc(Cl)cc2)[n+](C)c2ccccc21	ERAP1 HTS inh 34.5
O=C(C[C@@H]1C=C[C@H](NC(=O)NC2CCCCC2)[C@@H](CO)O1)NCc1ccc(Cl)cc1	none (no result: PDI inh)
CCOC(=O)c1[nH]c(C)c(C(=O)OCC)c1C	none (no result: ERAP1 HTS inh)
CC(C)N1CCc2c(sc(NC(=O)c3ccc(S(=O)(=O)N4CCOCC4)cc3)c2C#N)C1	none (no result: S100A4 inh HTS, FGF22 binding, ERp5 block, ERAP1 HTS inh)
O=C1NC[C@H](Cc2ccccc2)N(C[C@H]2CCCN2C[C@H](Cc2ccc(O)cc2)N2C[C@H](Cc3ccc(O)cc3)N(CC3CCCCCC3)C(=O)C2=O)C1=O	PDI inh 39.0
Cn1c(CC(=O)NCCO)c(Sc2ccccc2)c2ccccc21	none (no result: S100A4 inh HTS, FGF22 binding, ERp5 block, ERAP1 HTS inh)
COc1ccc(CCN(C)C(=O)/C=C/c2c(Cl)nc3ccccn23)cc1OC	none
